From publication PMC4569539 (Bioorganic & medicinal chemistry letters, 2015)
Like-named read-outs stand apart in the source and are kept apart here.

Key:
[1] = Brain and plasma pharmacokinetics after ip administration of 5 mg/kg; assay type: in vivo; conditions: mice, after ip injection of 5 mg/kg of 4
Procedure, shortened: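 Mice received the test compound at 5 mg/kg ip. Brain and plasma levels were followed over time to give elimination rates from each compartment. In a repeat-dose arm, tissues were sampled 4 h after a single 5 mg/kg ip dose or 4 h after the second of two doses given 4 h apart. Brain-to-plasma concentration ratios were calculated for each regimen.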

[2] = stated as known for 1 and related congeners, no reference given; cited from earlier work
[3] = cited from earlier work
[4] = assay type: in vivo; conditions: plasma concentration after ip versus oral administration
[5] = system: acetylated α-tubulin; experiment: Acetylated α-tubulin in brain homogenates after repeated dosing; assay type: in vivo; conditions: normal mice, 1 day after two 5 mg/kg doses (ip)

Structure (SMILES)	distribution of metabolites in brain and plasma samples [1]	brain penetration [3]	differential between brain and plasma half-life [3]	further results
C[C@H](Nc1c(-c2c(F)cc(O)cc2F)c(Cl)nc2ncnn12)C(F)(F)F [compound 6]	detected predominantly in plasma	–	–	–
CNCCCOc1cc(F)c(-c2c(Cl)nc3ncnn3c2N[C@@H](C)C(F)(F)F)c(F)c1 [compound 1, cevipabulin]	–	–	–	oral bioavailability [2]: orally bioavailable
C/C(=C\c1csc(C)n1)[C@@H]1C[C@@H]2O[C@]2(C)CCC[C@H](C)[C@H](O)[C@@H](C)C(=O)C(C)(C)[C@@H](O)CC(=O)O1 [epothilone B]	–	brain penetrant	large differential	–
C/C1=C/C[C@@H](/C(C)=C/c2csc(C)n2)OC(=O)C[C@H](O)C(C)(C)C(=O)[C@H](C)[C@@H](O)[C@@H](C)CCC1 [epothilone D]	–	brain penetrant	large differential	–
C[C@H](Nc1c(-c2c(F)cc(OCCC(=O)O)cc2F)c(Cl)nc2ncnn12)C(F)(F)F [compound 5]	detected predominantly in plasma	–	–	–
C[C@H](Nc1c(-c2c(F)cc(OCCCO)cc2F)c(Cl)nc2ncnn12)C(F)(F)F [compound 4, (S)-3-(4-(5-Chloro-7-((1,1,1-trifluoropropan-2-yl)amino)-[1,2,4]triazolo[1,5-a]pyrimidin-6-yl)-3,5-difluorophenoxy)-propan-1-ol]	–	–	–	oral bioavailability [4]: orally bioavailable; acetylated α-tubulin (marker of stable MTs) in brain homogenates [5]: significant elevation
